Experimental data reported in ChEMBL document CHEMBL1828600, “Derivatives of pyrrolo[3,4-d]pyridazinone, a new class of analgesic agents” (Eur J Med Chem, 2011).
The source made the active and inactive calls.

How the values were obtained:
Mus musculus [1] = species: Mus musculus; experiment: Ratio of acetylsalicylic acid ED50 to compound ED50 for analgesic activity in Albino-Swiss mouse assessed as protection against phenylbenzoquinone-induced writhing; assay type: functional
Method in brief: (§1)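 Mice (groups of 6–8) dosed i.p. at 3.125–50 mg/kg as 0.5% methylcellulose suspension; 30 min later 0.02% phenylbenzoquinone (ethanol–water 5:95) 0.25 ml i.p. Writhes counted for 10 min starting 5 min after irritant. % effect versus control writhing count; ED50 with confidence limits by Litchfield and Wilcoxon.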

Mus musculus [2] = experiment: Analgesic activity in Albino-Swiss mouse assessed as inhibition of heat-induced paw licking or jumping behavior administered as ip measured after 30 mins for 45 secs by Eddy and Leimbach's hot plate method; assay type: functional
Method in brief: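 Compound i.p. in 0.5% methylcellulose suspension (10 ml/kg), groups of 6–8 mice. Placed on plate at 54–56 °C; latency to forepaw licking or jumping timed by stop-watch before and 30 min after dosing, 45 s cut-off. Latency prolongation compared statistically. Morphine 1, 3, 6 mg/kg and acetylsalicylic acid 100–400 mg/kg i.p. as references.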

Mus musculus [3] = experiment: Analgesic activity in Albino-Swiss mouse assessed as protection against phenylbenzoquinone-induced writhing administered as ip 30 mins before phenylbenzoquinone challenge measured after 5 mins; assay type: functional; method in brief: as §1
[4] = Acute toxicity in ip dosed Albino-Swiss mouse; assay type: organism-based; details: in vivo
Method in brief: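 Mice (20–24 g) given compound i.p. as 0.5% methylcellulose suspension, 10 ml/kg, in rising doses up to 2000 mg/kg; six animals per dose. Deaths counted at 24 h, general behaviour watched for 6 h. LD50 by Litchfield and Wilcoxon.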

Mu-type opioid receptor = Mu-type opioid receptor (Rattus norvegicus, UniProt P33535); experiment: Displacement of [3H]-dihydromorphine from mu opioid receptor in rat cerebral cortex by liquid scintillation counting; assay type: tissue-based
Sequence of Mu-type opioid receptor (P33535 whole entry): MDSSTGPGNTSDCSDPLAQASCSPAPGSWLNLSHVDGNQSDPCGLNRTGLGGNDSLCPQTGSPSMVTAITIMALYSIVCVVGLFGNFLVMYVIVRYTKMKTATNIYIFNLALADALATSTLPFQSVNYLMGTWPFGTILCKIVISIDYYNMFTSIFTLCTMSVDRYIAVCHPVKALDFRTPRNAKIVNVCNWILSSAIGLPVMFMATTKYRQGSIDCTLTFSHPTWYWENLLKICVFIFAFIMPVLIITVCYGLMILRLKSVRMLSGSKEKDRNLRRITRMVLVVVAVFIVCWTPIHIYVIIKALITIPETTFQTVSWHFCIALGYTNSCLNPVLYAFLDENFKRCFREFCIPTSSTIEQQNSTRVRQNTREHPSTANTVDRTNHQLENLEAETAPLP
Method in brief: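 Rat cerebral cortex homogenised in 50 mM Tris-HCl pH 7.6, washed by centrifugation at 48,000 × g, preincubated 30 min at 37 °C to remove endogenous opioids. Membranes incubated with 0.2 nM [3H]dihydromorphine and 7–8 compound concentrations (10^-11–10^-4 M); nonspecific binding with levallorphan. Filtration on GF/C, two washes, scintillation counting, duplicates. Result given as Ki.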

Mus musculus [5] = experiment: Toxicity in ip dosed Albino-Swiss mouse assessed as decrease in locomotor activity at hot plate test ED50 after 1 hr; assay type: organism-based; set-up: scale not given: the % may be the effect or the level left; details: in vivo
Method in brief: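 Mice (Albino-Swiss, 20–24 g) received compound i.p. as a 0.5% methylcellulose suspension (10 ml/kg). After 30 min, each mouse was put alone for a 30-min session in a circular photoresistor actometer (30 cm diameter, two photocells, impulse counter), which counted movements.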

Mus musculus [6] = species: Mus musculus; experiment: Ratio of morphine ED50 to compound ED50 for analgesic activity in Albino-Swiss mouse by Eddy and Leimbach's hot plate method; assay type: functional
Mus musculus [7] = experiment: Analgesic activity in Albino-Swiss mouse assessed as inhibition of heat-induced paw licking or jumping behavior at 200 mg/kg, ip measured after 30 mins for 45 secs by Eddy and Leimbach's hot plate method; assay type: functional, organism-based; set-up: dose 200 mg/kg
Method in brief: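 Albino-Swiss mice (20–24 g), groups of 6–8, dosed i.p. as a suspension in 0.5% methylcellulose (10 ml/kg). Each mouse was placed on a metal plate at 54–56 °C, and time to forepaw licking or jumping was stopwatch-timed before and 30 min after dosing, with a 45 s cut-off. Latency prolongation was compared by Student's t-test.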

For `Cc1c2c(=O)[nH]n(CCN3CCC(Cc4ccccc4)CC3)c(=O)c2c(C)n1-c1ccccc1`, the “Ratio ED50” value (Mus musculus [1]) was 100, the ED50 (Mus musculus [2]) was “inactive” and the ED50 (Mus musculus [3]) was 1.91 mg/kg. The LD50 [4] was greater than 2000 mg/kg.

`COc1cccc(C2(O)CCCCC2CN(C)C)c1` (centres undefined) [TRAMADOL] gave a Ki (Mu-type opioid receptor) of 2400 nM.

With `Cc1ccc(Cl)cc1N1CCN(CCn2[nH]c(=O)c3c(C)n(-c4ccccc4)c(C)c3c2=O)CC1` the Activity (Mus musculus [5]) was 45%, the “Ratio ED50” value (Mus musculus [1]) was 100 and the ED50 (Mus musculus [2]; 0.5 h) was 10.3 mg/kg. The “Ratio ED50” value (Mus musculus [6]) was 3, the IC50 (Mu-type opioid receptor) was 5.6 µM and the Ki (Mu-type opioid receptor) was 2600 nM. The ED50 (Mus musculus [3]) was 0.55 mg/kg and the LD50 [4] was greater than 2000 mg/kg.

`C=CCN1CC[C@]23CCCC[C@H]2[C@H]1Cc1ccc(O)cc13` [LEVALLORPHAN] gave an IC50 (Mu-type opioid receptor) of 0.000634 µM.

For `Cc1c2c(OCCCN3CCN(c4ccccc4)CC3)nn(C)c(=O)c2c(C)n1-c1ccccc1`, the ED50 (Mus musculus [2]) was “inactive”, the ED50 (Mus musculus [3]) was 7.9 mg/kg and the LD50 [4] was 1420 mg/kg.

`CN1CC[C@]23c4c5ccc(O)c4O[C@H]2[C@@H](O)C=C[C@H]3[C@H]1C5` [MORPHINE] gave an ED50 (Mus musculus [2]; 0.5 h) of 3.5 mg/kg and an ED50 (Mus musculus [3]) of 2.44 mg/kg.

In the case of `COc1ccccc1N1CCN(CCn2[nH]c(=O)c3c(C)n(-c4ccccc4)c(C)c3c2=O)CC1`, the “Ratio ED50” value (Mus musculus [1]) is reported as 100, the ED50 (Mus musculus [2]) is reported as “inactive” and the ED50 (Mus musculus [3]) is reported as 8.02 mg/kg. The LD50 [4] was greater than 2000 mg/kg.

In the case of `Cc1c2c(=O)[nH]n(CCN3CCN(c4cccc(C(F)(F)F)c4)CC3)c(=O)c2c(C)n1-c1ccccc1`, the Activity (Mus musculus [5]) is reported as 20%, the “Ratio ED50” value (Mus musculus [1]) is reported as 100 and the ED50 (Mus musculus [2]; 0.5 h) is reported as 15.9 mg/kg. For the same compound, the “Ratio ED50” value (Mus musculus [6]) was 3, the ED50 (Mus musculus [3]) was 1.23 mg/kg and the LD50 [4] was greater than 2000 mg/kg.

For `Cc1c2c(=O)[nH]n(CCN3CCN(c4ccccc4)CC3)c(=O)c2c(C)n1-c1ccccc1`, the “Ratio ED50” value (Mus musculus [1]) was 100, the ED50 (Mus musculus [2]) was “inactive” and the ED50 (Mus musculus [3]) was 1.48 mg/kg. The LD50 [4] was greater than 2000 mg/kg.

In the case of `Cc1c2c(=O)[nH]n(CCN3CCN(c4ccccc4F)CC3)c(=O)c2c(C)n1-c1ccccc1`, the Activity (Mus musculus [5]) is reported as 20%, the “Ratio ED50” value (Mus musculus [1]) is reported as 100 and the ED50 (Mus musculus [2]; 0.5 h) is reported as 15 mg/kg. For the same compound, the “Ratio ED50” value (Mus musculus [6]) was 3, the IC50 (Mu-type opioid receptor) was 24.2 µM and the Ki (Mu-type opioid receptor) was 11100 nM. For the same compound, the ED50 (Mus musculus [3]) was 0.31 mg/kg and the LD50 [4] was greater than 2000 mg/kg.

In the case of `Cc1c2c(=O)[nH]n(CCN3CCN(Cc4ccccc4)CC3)c(=O)c2c(C)n1-c1ccccc1`, the “Ratio ED50” value (Mus musculus [1]) is reported as 100, the ED50 (Mus musculus [2]) is reported as “inactive” and the ED50 (Mus musculus [3]) is reported as 0.04 mg/kg. The LD50 [4] was greater than 2000 mg/kg.

With `Cc1c2c(=O)[nH]n(CCN3CCN(c4ccccc4Cl)CC3)c(=O)c2c(C)n1-c1ccccc1` the “Ratio ED50” value (Mus musculus [1]) was 100, the ED50 (Mus musculus [2]) was “inactive” and the ED50 (Mus musculus [3]) was 3.77 mg/kg. For the same compound, the LD50 [4] was greater than 2000 mg/kg.

With `Cc1c2c(=O)[nH]n(CCN3CCN(C(c4ccccc4)c4ccccc4)CC3)c(=O)c2c(C)n1-c1ccccc1` the “Ratio ED50” value (Mus musculus [1]) was 100, the ED50 (Mus musculus [2]) was “inactive” and the ED50 (Mus musculus [3]) was 1.83 mg/kg. For the same compound, the LD50 [4] was greater than 2000 mg/kg.

For `CC(=O)Oc1ccccc1C(=O)O`, the inhibition (Mus musculus [7]) was “inactive”.

With `Cc1c2c(=O)[nH]n(CCN3CCN(C/C=C/c4ccccc4)CC3)c(=O)c2c(C)n1-c1ccccc1` the “Ratio ED50” value (Mus musculus [1]) was 100, the ED50 (Mus musculus [2]) was “inactive” and the ED50 (Mus musculus [3]) was 1.25 mg/kg. It also gave an LD50 [4] greater than 2000 mg/kg.

With `Cc1c2c(=O)[nH]n(CCN3CCN(Cc4ccc5c(c4)OCO5)CC3)c(=O)c2c(C)n1-c1ccccc1` the “Ratio ED50” value (Mus musculus [1]) was 100, the ED50 (Mus musculus [2]) was “inactive” and the ED50 (Mus musculus [3]) was 1.92 mg/kg. The LD50 [4] was greater than 2000 mg/kg.

In the case of `COc1ccccc1N1CCN(CCCOc2nn(C)c(=O)c3c(C)n(-c4ccccc4)c(C)c23)CC1`, the ED50 (Mus musculus [2]) is reported as “inactive”, the ED50 (Mus musculus [3]) is reported as 11.2 mg/kg and the LD50 [4] is reported as greater than 2000 mg/kg.

For `Cc1c2c(=O)[nH]n(CCN3CCN(c4ccccn4)CC3)c(=O)c2c(C)n1-c1ccccc1`, the “Ratio ED50” value (Mus musculus [1]) was 100, the ED50 (Mus musculus [2]) was “inactive” and the ED50 (Mus musculus [3]) was 6.84 mg/kg. For the same compound, the LD50 [4] was greater than 2000 mg/kg.
